The list shows a part of the results. The source made the active and inactive calls.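 How the source made its calls: active means inhibition of pump activity above 50%; inactive means the rest.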

The experiment deals with ATP-dependent translocase ABCB1 (Homo sapiens) (UniProt P08183). Description: blockers of ABCB1-mediated dye efflux – cell-based, single point, ABCG2 counter-screen, confirmation (AID 1451).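 Further: 0% = DMSO and 100% = nicardipine full pump inhibition.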 The settings on record: CCRF-Adr cells, JC-1 efflux, flow cytometry; at 6.6 µM; stronger effect = higher value. The method in brief: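 material = ABCB1-expressing CCRF-Adr cells | amount = 3 million cells per mL final in well | reagent = JC-1 substrate | compound dosing = single test-compound dose, 6.6 µM final | timing = 10 min exposure, 25 °C | measured by = flow cytometry, 530 nm emission | control set = nicardipine as high control, DMSO as low control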
Chain of ATP-dependent translocase ABCB1 (Homo sapiens) (P08183 whole entry, looked up): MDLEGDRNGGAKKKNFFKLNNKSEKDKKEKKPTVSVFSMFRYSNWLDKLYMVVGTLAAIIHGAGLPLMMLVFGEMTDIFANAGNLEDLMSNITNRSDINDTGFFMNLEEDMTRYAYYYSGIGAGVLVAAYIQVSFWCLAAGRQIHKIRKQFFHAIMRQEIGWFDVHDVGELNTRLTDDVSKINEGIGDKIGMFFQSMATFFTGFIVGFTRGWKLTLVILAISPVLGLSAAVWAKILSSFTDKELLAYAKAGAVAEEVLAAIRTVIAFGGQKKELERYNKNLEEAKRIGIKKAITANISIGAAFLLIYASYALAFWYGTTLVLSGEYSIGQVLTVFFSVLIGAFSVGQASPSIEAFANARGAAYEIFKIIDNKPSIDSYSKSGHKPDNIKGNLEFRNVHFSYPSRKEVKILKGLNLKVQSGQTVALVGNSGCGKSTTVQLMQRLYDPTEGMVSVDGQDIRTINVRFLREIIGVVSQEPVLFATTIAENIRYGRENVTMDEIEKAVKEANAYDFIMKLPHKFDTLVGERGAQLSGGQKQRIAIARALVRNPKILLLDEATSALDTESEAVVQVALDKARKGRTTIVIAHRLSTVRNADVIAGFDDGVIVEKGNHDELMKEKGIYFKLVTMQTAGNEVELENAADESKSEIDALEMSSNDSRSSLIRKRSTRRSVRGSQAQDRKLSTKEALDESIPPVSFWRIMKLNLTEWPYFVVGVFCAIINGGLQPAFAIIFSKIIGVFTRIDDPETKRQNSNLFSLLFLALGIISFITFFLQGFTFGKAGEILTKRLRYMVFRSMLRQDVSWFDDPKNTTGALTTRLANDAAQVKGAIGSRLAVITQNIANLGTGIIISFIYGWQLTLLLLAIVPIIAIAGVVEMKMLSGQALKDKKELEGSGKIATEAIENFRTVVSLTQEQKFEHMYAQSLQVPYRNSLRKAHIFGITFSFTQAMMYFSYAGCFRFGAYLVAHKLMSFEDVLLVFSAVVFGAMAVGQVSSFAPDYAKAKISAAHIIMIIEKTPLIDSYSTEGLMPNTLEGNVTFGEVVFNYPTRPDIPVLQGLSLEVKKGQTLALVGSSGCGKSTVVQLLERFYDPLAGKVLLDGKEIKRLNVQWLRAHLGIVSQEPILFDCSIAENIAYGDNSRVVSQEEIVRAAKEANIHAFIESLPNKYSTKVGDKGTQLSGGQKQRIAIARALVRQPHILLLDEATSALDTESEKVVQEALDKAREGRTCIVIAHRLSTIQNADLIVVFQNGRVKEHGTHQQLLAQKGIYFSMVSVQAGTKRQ
In general terms: Counterscreens check selectivity or assay interference.

A word on the inhibition: it is the change of the read-out against control, counted positive when it falls. Regarding `COc1ccc(C)cc1NC(=O)C(Sc1ccccc1)c1ccccc1` (stereo not drawn), the inhibition was 3.76% (inactive). As to `Cc1cccc2cc(CN(Cc3cccs3)C(c3nnnn3C3CCCC3)C(C)C)c(=O)[nH]c12` (stereo not drawn), the inhibition was 61.6% (active). Turning to `COc1cccc(NC(=O)c2ccc(Cn3cc([N+](=O)[O-])cn3)o2)c1`, the inhibition is -0.63% (inactive). Turning to `Cc1ccc(OCC(O)CN2CCN(CC(O)COc3ccc(C)cc3Cl)CC2)c(Cl)c1` (stereo not drawn), the inhibition is 17.1% (inactive). Consider `Cc1c(CCOC(=O)CC23CC4CC(CC(C)(C4)C2)C3)sc[n+]1Cc1ccc([N+](=O)[O-])cc1`, for which the inhibition was 0.26% (inactive). As for `C/C(=N\Nc1ncc(Cl)cc1Cl)c1ccc(S(=O)(=O)NCc2ccco2)cc1`, the inhibition is 1.61% (inactive).

`C=CCn1c(SCCOc2ccc(OC)cc2)nnc1C(NC(=O)c1ccc(OC)cc1)C(C)C` (stereo not drawn): the inhibition was 23.6% (inactive).

On to `O=C(Cc1c[nH]c2ccccc12)N/N=C/c1cccc(F)c1`, for which the inhibition was -0.99% (inactive). With `CCOC(=O)c1sc(NC(=O)CSc2nnc(-c3ccco3)o2)c(C(=O)OCC)c1C`, the inhibition was 15.2% (inactive).

On to `COc1ccc(-n2c(C)cc(C(=O)COC(=O)c3cc(OC)c(OC)cc3NC(=O)c3cccs3)c2C)cc1`, for which the inhibition is 3% (inactive).

Regarding `Cc1ccc(-n2c(SCC(=O)Nc3ncc(Cl)cc3Cl)nc3ccccc32)cc1`, the inhibition is 41.2% (inactive). In the case of `CCN1/C(=C/c2ccc3ccc(C)cc3[n+]2CC)Sc2ccccc21`, the inhibition is -9.15% (inactive). `CCOCC(=O)Nc1sc2c(c1C(=O)OCC)CCCC2`: the inhibition was 2.32% (inactive).

For the origin of these results see PubChem BioAssay AID1451 (NMMLSC, 2008).
